# Source: article PMC3549054 (Biochemistry, 2012)
# Entries after “also recorded” stand apart in the source; their conditions may differ. Where two headings read alike, the source gives them in different places.
# Tests used:
# rabbit GAPDH = rabbit GAPDH (Oryctolagus cuniculus, UniProt P46406); test: UV-visible binding of protoporphyrin IX analogs to rabbit GAPDH
# Ferric rGAPDH-heme = Ferric rGAPDH-heme (Oryctolagus cuniculus, UniProt P46406); format: binding, rabbit
# rGAPDH [1] = target: T1, rGAPDH (Oryctolagus cuniculus, UniProt P46406); test: Binding of pre-reduced heme to rGAPDH; design: species or system rabbit; conditions: after 10 min
# T1 sequence (P46406 2-333 limits assumed): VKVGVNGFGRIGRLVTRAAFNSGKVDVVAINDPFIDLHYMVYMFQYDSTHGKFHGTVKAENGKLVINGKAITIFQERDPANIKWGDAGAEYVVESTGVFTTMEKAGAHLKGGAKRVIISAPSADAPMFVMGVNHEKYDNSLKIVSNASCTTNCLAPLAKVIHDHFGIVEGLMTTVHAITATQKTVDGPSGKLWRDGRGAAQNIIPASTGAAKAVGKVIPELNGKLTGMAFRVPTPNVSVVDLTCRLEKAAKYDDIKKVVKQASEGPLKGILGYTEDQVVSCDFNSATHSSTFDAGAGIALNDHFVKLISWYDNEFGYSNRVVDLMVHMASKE
# rGAPDH [2] = target: T1, rGAPDH; test: Kinetics of heme transfer from GAPDH to apo-myoglobin, koff; format: binding, rabbit
# [3] = Redox potentiometry of rGAPDH-heme; format: physicochemical; conditions: titration of ferric complex with dithionite
# HTP (PhuT) = conditions: ref [21], cited from earlier work
# Shp = conditions: ref [84], cited from earlier work
# HtsA = conditions: ref [83], cited from earlier work
# [4] = target: Nuclear hormone receptor, Rev-erb β; conditions: read-out: Kd (direct), ref [14], cited from earlier work
# Sperm whale Mb = conditions: ref [56]; cited from earlier work
# HasAp = conditions: ref [34], cited from earlier work
# BSA = conditions: cited from earlier work
# pa-HO = conditions: ref [57], cited from earlier work
# nitrobindin = conditions: ref [68]; cited from earlier work
# CcmE = conditions: ref [82], cited from earlier work
# rGAPDH [5] = target: T1, rGAPDH; test: GAPDH dehydrogenase activity assay; format: biochemical, rabbit; conditions: data not shown
# How it was run: (§1)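 NADH formation was followed at 340 nm (ε340 = 6.22 mM−1cm−1) in 40 mM triethanolamine, 50 mM Na2HPO4, 0.2 mM EDTA, pH 8.9, with 2 mM NAD and 2 mM D-glyceraldehyde 3-phosphate. Reactions were started with ~1 µg enzyme. The rabbit enzyme was N-His6, Ni-NTA purified; the human enzyme was a GST fusion cleaved with thrombin. Both were expressed in E. coli.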
# hGAPDH = hGAPDH (Homo sapiens, UniProt P04406); test: GAPDH dehydrogenase activity assay; format: biochemical; conditions: data not shown
# Sequence of hGAPDH (P04406 2-335 limits assumed): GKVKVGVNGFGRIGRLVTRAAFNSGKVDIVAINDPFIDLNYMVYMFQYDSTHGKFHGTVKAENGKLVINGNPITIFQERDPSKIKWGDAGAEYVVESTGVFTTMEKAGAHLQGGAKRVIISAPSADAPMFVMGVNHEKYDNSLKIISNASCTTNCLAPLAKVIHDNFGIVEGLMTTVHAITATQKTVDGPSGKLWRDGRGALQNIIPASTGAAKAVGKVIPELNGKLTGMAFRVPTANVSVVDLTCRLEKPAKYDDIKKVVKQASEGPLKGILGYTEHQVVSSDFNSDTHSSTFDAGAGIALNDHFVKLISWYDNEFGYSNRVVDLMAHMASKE
# How it was run: as §1
# rGAPDH [6] = target: T1, rGAPDH; test: Stopped-flow kinetics of heme binding to GAPDH, kon; design: species or system rabbit; conditions: ferric heme, 10 °C
# How it was run: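 N-terminally His6-tagged rabbit GAPDH, expressed in E. coli BL21(DE3) and Ni-NTA purified. Freshly prepared hemin (5 µM) was mixed by stopped-flow at 10 °C with rGAPDH at 10–80 µM in 100 mM EPPS pH 7.6, 150 mM NaCl and 10% glycerol. Traces were collected on a diode array detector, and kobs was obtained from single-exponential fits.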
# PhuS = conditions: ref [57]; cited from earlier work
# [7] = target: HRI (heme regulated inhibitor), eIF2α; conditions: ref [60], cited from earlier work
# Apo-DHR51-LBD = conditions: read-out: Kd (direct); ref [81]; cited from earlier work
# Rv0203 = conditions: ref [85], cited from earlier work
# rGAPDH [8] = target: T1, rGAPDH; test: Spectrophotometric titration of GAPDH with hemin; format: binding, rabbit
# rGAPDH [9] = target: T1, rGAPDH; test: Ethoxylation of His residues with DEPC, then heme binding by UV-vis; format: biochemical, rabbit; conditions: 15 mM DEPC, 2 h on ice
# How it was run: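 Recombinant rabbit GAPDH (N-His6, E. coli BL21(DE3), Ni-NTA purified), 100 µM apo or preformed with 20 µM heme, treated with 15 mM DEPC on ice in 40 mM EPPS pH 7.6, 150 mM NaCl, 10% glycerol. Excess DEPC removed by three buffer exchanges on 10 kDa spin columns. Protein diluted to ~40 µM; UV-vis spectra taken before and after adding 8 µM fresh hemin.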
# [10] = target: Fe(II)-GAPDH (ferrous rGAPDH-heme) (Oryctolagus cuniculus, UniProt P46406); test: Stopped-flow kinetics of CO binding to Fe; design: species or system rabbit
# Sequence of Fe(II)-GAPDH (ferrous rGAPDH-heme) (P46406 2-333): as the sequence (P46406 2-333 limits assumed) above
# CBS = conditions: ref [44]; cited from earlier work
# [11] = pH 7.4 (Tris, 100 mM, 10% glycerol), room temperature
# [12] = CO-saturated buffer (1 mM final concentration), 10 °C
# [13] = fit of Equation 2 to fast phase
# Sequence of rabbit GAPDH (P46406 2-333 limits assumed): as above
# Sequence of Ferric rGAPDH-heme (P46406 2-333): as the sequence (P46406 2-333 limits assumed) above
molecule,measurement,setting,value
"Fe(III)-2,4-diacetyldeuteroporph IX",Binding to GAPDH (Comments),rabbit GAPDH; pH 7.4,"LS, partial binding, red-shift"
[N-]=[N+]=[N-] [azide],binding to ferric rGAPDH-heme / displacement of distal ligand (as summarised),Ferric rGAPDH-heme,unable to bind; also recorded: not displaced
C=CC1=C(C)c2cc3[n-]c(cc4[n-]c(cc5nc(cc1n2)C(C)=C5C=C)c(C)c4CCC(=O)O)c(CCC(=O)O)c3C.[Fe+2] [ferrous heme],fraction of total available reduced heme forming a complex with rGAPDH,rGAPDH [1],18%
same,koff of ferrous (reduced) heme,"rGAPDH [2]; ferrous heme, 25 °C, anaerobic, single exponential",0.0042 s⁻¹
GAPDH-heme: pre-formed complex of rabbit GAPDH with heme,"midpoint potential, reductive titration",[3],−153 ± 4 mV
"C=CC1=C(C)c2cc3[nH]c(cc4nc(cc5[nH]c(cc1n2)c(C)c5CCC(=O)O)C(CCC(=O)O)=C4C)c(C)c3C=C [Protoporph IX, Protoporphyrin IX]",Binding to GAPDH (Comments),rabbit GAPDH; [11],No binding
Fe(III)-mesoporph IX,Binding to GAPDH (Comments),rabbit GAPDH; pH 7.4,"LS, red-shift"
N#C[S-].[Na+] [thiocyanate],binding to ferric rGAPDH-heme (spectral shift),Ferric rGAPDH-heme,did not bind
Zn(II)-protoporph IX,Binding to GAPDH (Comments),rabbit GAPDH; pH 7.4,"LS, partial binding, red-shift"
"C=CC1=C(C)c2cc3[n-]c(cc4[n-]c(cc5nc(cc1n2)C(C)=C5C=C)c(C)c4CCC(=O)O)c(CCC(=O)O)c3C.[Cl-].[Fe+3] [hemin, Fe(III)-protoporphyrin IX]",Kd,HTP (PhuT); read-out: Kd (direct),1.2 mM
same,koff,HTP (PhuT),0.00038 s⁻¹
same,Kd,Shp; read-out: Kd (koff/kon),22 µM
same,kon,Shp,1.6e+06 M⁻¹ s⁻¹
same,Kd,HtsA; read-out: Kd (koff/kon),8 µM
same,kon,HtsA,8e+07 M⁻¹ s⁻¹
same,Kd,[4]; Rev-erb β (oxidized),117 nM
same,Kd,[4]; Rev-erb β (reduced),23 nM
same,koff,Sperm whale Mb,8.4e-07 s⁻¹
same,kon,Sperm whale Mb,7.6e+07 M⁻¹ s⁻¹
same,Kd,HasAp; read-out: Kd (koff/kon),35 µM
same,kon,HasAp,1.6e+07 M⁻¹ s⁻¹
same,heme dissociation rate,"BSA; BSA-heme, ref [65]",10^−2 s^−1
same,Kd,"BSA; read-out: Kd (koff/kon), ref [56]",0.22 nM
same,koff,BSA; ref [56],0.011 s⁻¹
same,kon,BSA; ref [56],5e+07 M⁻¹ s⁻¹
same,Kd,pa-HO; read-out: Kd (koff/kon),600 nM
same,koff,pa-HO,0.066 s⁻¹
same,kon,pa-HO,110000 M⁻¹ s⁻¹
same,heme loss rate,nitrobindin,3.6e-05 s⁻¹
same,Kd,"CcmE; read-out: Kd (direct) (M), high affinity",2e-07 M
same,Kd,"CcmE; read-out: Kd (direct) (M), low affinity",1e-05 M
same,effect of heme binding on dehydrogenase activity,rGAPDH [5],does not affect
same,Binding to GAPDH (Comments),rabbit GAPDH; [11],"LS, red-shift"
same,effect of heme binding on dehydrogenase activity,hGAPDH,does not affect
same,koff1 (fast phase),"rGAPDH [2]; ferric heme, 10 °C, bi-exponential fit",0.007 s⁻¹
same,Kd,"rGAPDH [2]; read-out: Kd (koff/kon) (M), from fast koff, Wild type rGAPDH",3.9e-07 M
same,Kd,"rGAPDH [2]; read-out: Kd (koff/kon) (M), from slow koff, Wild type rGAPDH",1.9e-08 M
same,Kd,"rGAPDH [2]; read-out: approximate affinities from koff/kon, ferric heme, 10 °C",1.9e-08 to 3.9e-07 M
same,kon,rGAPDH [6],17800 M⁻¹ s⁻¹
same,koff,PhuS,0.036 s⁻¹
same,kon,PhuS,180000 M⁻¹ s⁻¹
same,Kd,[7]; read-out: Kd (koff/kon),0.14 nM
same,koff,[7],0.0015 s⁻¹
same,kon,[7],1.1e+07 M⁻¹ s⁻¹
same,Kd,Apo-DHR51-LBD,430 nM
same,Kd,Rv0203; read-out: Kd (koff/kon),0.62 nM
same,koff,Rv0203,0.082 s⁻¹
same,kon,Rv0203,1.3e+08 M⁻¹ s⁻¹
same,Kd,"rGAPDH [8]; read-out: Kd (direct), Wild type rGAPDH",24 nM
same,Kd,"rGAPDH [8]; read-out: dissociation constant (Kd), direct titration, 10 µM rGAPDH, hemin 0–35 µM, 100 mM Tris pH 7.4, 10% glycerol",24 nM
"C=Cc1c(C)c2cc3[nH]c(cc4nc(cc5nc(cc1[nH]2)C(C)=C5CCC(=O)[O-])C(CCC(=O)[O-])=C4C)c(C)c3C=C.[Co+2] [Co(III)-protoporph IX, Co(III)-protoporphyrin IX]",Binding to GAPDH (Comments),rabbit GAPDH; [11],"LS, red-shift"
same,Binding to GAPDH (Comments),"rabbit GAPDH; pH 7.4 (Tris, 100 mM, 10% glycerol), room temperature, listed as Co(III)-protoporphyrin IX",bound
"CCOC(=O)OC(=O)OCC [DEPC, diethylpyrocarbonate]",effect of DEPC on preformed rGAPDH-heme spectral properties,rGAPDH [9],did not alter; also recorded: had no effect; also recorded: does not alter
same,effect of DEPC treatment of heme-free rGAPDH on heme binding,rGAPDH [9],abolished the protein’s ability to bind heme; also recorded: hampered heme binding completely; also recorded: unable to bind heme
c1c[nH]cn1 [imidazole],binding to ferric rGAPDH-heme (spectral shift),Ferric rGAPDH-heme,did not bind
same,binding to ferric rGAPDH-heme / displacement of distal ligand (as summarised),Ferric rGAPDH-heme,unable to bind
"[C-]#[O+] [CO, carbon monoxide]","kobs, 6-coord, 420 nm",[10],1.2 s⁻¹
same,kobs1 (fast phase) of CO binding,[10]; [12],1.5 s⁻¹
same,kobs2 (slow phase) of CO binding,[10]; [12],0.068 s⁻¹
same,rate of distal ligand displacement by CO,[10]; [CO]>0.2 mM,1.75 s⁻¹
same,axial ligand dissociation rate constant k−Y,[10]; [13],~ 2 s^−1
same,ligand rebinding rate ratio kY/k'CO,[10]; [13],~ 0.1 mM
same,"kobs 5-coord, 410 nm","[10]; saturating [CO], [rGAPDHtetramer]/[heme] < 1:1",4.3 s⁻¹
same,rebinding rate ratio for displacement of Cys^52 by CO,CBS,106 µM
Fe(III)-deuteroporph IX,Binding to GAPDH (Comments),rabbit GAPDH; pH 7.4,"LS, red-shift"
